Screens from PubChem BioAssay.
Shown are actives, neighbours in structure and some others; about 1.6% of the full set was active somewhere.
TDP2 absorb = TDP2 (human) inhibition, absorbance primary screen | O95551 | recombinant TDP2, T5PNP hydrolysis, p-nitrophenol absorbance 415 nm | inhibition, % at 12.8 µM | 370,000 compounds, 0.34% hits;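 active = inhibition above the mean of all tested compounds plus 3 SD, set per campaign, cut at about 25% in these data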;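 note: 0% = DMSO with enzyme and 100% = buffer with substrate but no TDP2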
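test system = human TDP2 enzyme | input = TDP2 enzyme at 120 nM final | medium = 50 mM Tris-HCl pH 7.5 with Mg2+, KCl, DTT, BSA | also added = T5PNP substrate, 5 mM | times = 2 h at 37 °C | technique = epi absorbance | benchmarks = high control without enzyme, low control DMSO plus TDP2 | replication = each compound tested once, singlicate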
Apaf-1 inh = inhibitors of human Apaf-1 apoptosome. O14727. reconstituted apoptosome caspase-3 activity, DEVD-Rh110 fluorescence. inhibition, % at 20 µM. 330,000 compounds, 0.71% hits. AID 489030; active = inhibition of at least 40% at 20 µM;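 note: plate controls were DMSO wells for no effect and DEVD-CHO caspase inhibitor wells for full effect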
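System – cell-free apoptosome with Apaf-1, procaspase-3 and caspase-9 · Buffer or medium – pH 7.5 Hepes buffer with CHAPS, BSA, DTT · Also added – cytochrome c with DEVD-Rh110 · Times – 30 min compound preincubation, 50 min activation, room temperature · Technique – Rh110 fluorescence intensity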
GSTO1 inh = counter-screen for RBBP9 inhibitors: inhibitors of human GSTO1 | P78417 | recombinant GSTO1, activity-based probe fluorescence polarization | inhibition, % at 5.96 µM | 300,000 compounds, 1.1% hits | AID 1974;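 active = inhibition above the campaign mean inhibition plus 3 SD, cut at about 35% in these data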;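 note: 0% = GSTO1-1 with DMSO and 100% = wells lacking GSTO1-1 enzyme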
SUMO HTRF inh = blocks human SUMOylation mediated by UBC9; HTRF SUMOylation assay, SAE1/SAE2 + UBC9, in vitro; 290,000 compounds, 0.36% hits; inhibition, % at 35 µM; P63279; in the data active = inhibition above about 50%, passing the limit was not always enough
GASC-1 inh = blocks human GASC-1 demethylase activity. Q9H3R0. 330,000 compounds, 0.069% hits. inhibition, % at 2.35 µM. AID 2099. GST-JMJD2C(1-420) H3K9me3 demethylation, DELFIA europium;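 active = more than half of a compound's replicate wells show inhibition beyond 50%, single wells judged on their own value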;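 note: signal counts dimethyl H3K9 product captured on neutravidin plate; 0% = median of DMSO wells and 100% = 0.3 times that DMSO median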
PAD4 inh = blocks human protein arginine deiminase 4. 330,000 compounds, 0.41% hits. recombinant PAD4, RCA probe fluorescence polarization. Q9UM07. inhibition, % at 6.36 µM. AID 485272;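 active = percent inhibition above a cutoff equal to the mean of all tested compounds plus 3 SD, cut at about 15% in these data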;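 note: 0% = PAD4 with RCA probe and DMSO and 100% = probe without PAD4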
Target sequence (Q9UM07 whole entry, looked up): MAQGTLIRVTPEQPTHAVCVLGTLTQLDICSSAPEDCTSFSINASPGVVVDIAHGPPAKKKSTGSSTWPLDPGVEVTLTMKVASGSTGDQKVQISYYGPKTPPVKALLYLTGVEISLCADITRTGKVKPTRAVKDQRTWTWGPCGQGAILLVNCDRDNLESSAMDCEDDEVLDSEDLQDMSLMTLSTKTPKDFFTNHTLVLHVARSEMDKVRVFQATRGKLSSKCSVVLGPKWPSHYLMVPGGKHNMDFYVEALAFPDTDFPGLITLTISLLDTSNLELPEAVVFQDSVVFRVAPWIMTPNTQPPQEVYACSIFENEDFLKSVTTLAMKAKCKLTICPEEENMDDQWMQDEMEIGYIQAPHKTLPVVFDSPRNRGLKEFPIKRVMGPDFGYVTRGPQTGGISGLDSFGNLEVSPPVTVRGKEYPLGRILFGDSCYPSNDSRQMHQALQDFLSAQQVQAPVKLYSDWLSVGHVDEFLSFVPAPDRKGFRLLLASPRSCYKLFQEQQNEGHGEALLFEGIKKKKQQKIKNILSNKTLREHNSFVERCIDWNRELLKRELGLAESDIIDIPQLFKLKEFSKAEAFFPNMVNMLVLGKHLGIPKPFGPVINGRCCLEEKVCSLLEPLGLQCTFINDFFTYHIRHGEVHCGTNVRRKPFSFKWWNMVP
TDP2 inh conf = human TDP2 inhibition, confirmation; inhibition, % at 12.8 µM; shares compounds with TDP2 absorb; recombinant human TDP2, absorbance read-out; 1,100 compounds, 22% hits; in the data active = inhibition above about 25%;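 note: 0% = vehicle with enzyme and 100% = no enzyme buffer only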
Active calls of the source: *; . = no result shown; ! = not active in a repeat.

SMILES | TDP2 absorb | Apaf-1 inh | GSTO1 inh | SUMO HTRF inh | GASC-1 inh | PAD4 inh | TDP2 inh conf
O=C(Nc1ccccc1N1CCCCC1)c1ccc(-c2ccc(Cl)cc2)o1 | -5 | 24 | -4 | 20 | 22 | -2 | .
Cc1ccc(CN2CCC(N3CC(C)OC(C)C3)CC2)cc1 (stereo not drawn) | 25* | -2 | . | 4 | -4 | . | 4
COc1cc2ccccc2cc1C(=O)NC1CCCC1 | -6 | 6 | . | . | 7 | 2 | .
COCCCN1C(=O)[C@H](CC(=O)NCCCCc2ccccc2)[C@]2(C(=O)OC)CCCCC=C12 | 4 | . | . | . | . | . | .
CN[C@H]1C[C@H]2c3[nH]c4cccc(-c5cccc(F)c5)c4c3CCN2C(=O)[C@H]1[C@H](C)O | 1 | . | . | . | . | . | .
NC(=O)c1sc2nc3c(c(-c4ccco4)c2c1N)CCC3 | 26* | 29 | 10 | 50 | -38 | 1 | 1
C[c-]1[c-](C)[c-](C)[c-](C)[c-]1C.[Fe].c1cc2nccc(N3CCCC3)[c-]2c1 (stereo not drawn) | 34* | 33 | -3 | 42 | 10 | -8 | 26*!
CN(C)c1ccc2cc(S(=O)(=O)O)cc(O)c2c1 | 55* | . | . | . | . | . | 13
CCn1c(-c2ccccn2)nc2cc(S(=O)(=O)N(C)C)ccc21 | 11 | -3 | -5 | 0 | 6 | -4 | .
CCCCNc1nnc(Cc2ccc(Cl)cc2)c(=O)[nH]1 | 28* | 0 | . | 17 | 3 | . | 0
C=CCn1c(=S)[nH]c2sccc2c1=O | 60* | 0 | 7 | 5 | 2 | 1 | 2
Oc1ccccc1C=NNC(=S)NC1CC2C=CC1C2 (stereo not drawn) | -2 | . | . | . | . | . | .
COC1=CC(=O)c2c(ccc3ncnc(N)c23)C1=O | 85* | . | . | . | . | . | 82*
NC1=C(Cl)C(=O)c2ccc(S(N)(=O)=O)cc2C1=O | 76* | . | . | . | . | . | 74*
Cc1cccc(Cn2cc(COC(=O)NCC(C)C)nn2)c1 | 6 | . | . | . | . | . | .
COCC(=O)N/N=C/c1c(C)[nH]n(-c2ccccc2)c1=O | 32* | 22 | 27 | 6 | -13 | -10 | 2
N#Cc1cccc(NS(=O)(=O)c2ccc(S(=O)(=O)N3CCOCC3)cc2)c1 | 4 | -5 | . | . | 0 | -3 | .
COCCCNC(=O)C[C@H]1C[C@@]2(C(=O)OC)C(=C[C@H](C(C)C)O[C@@H]2C2CC2)N(Cc2ccc(Cl)cc2Cl)C1=O | -12 | . | . | . | . | . | .
O=C(NCCO)[C@H](Cc1ccccc1)NC1(C(=O)NCCc2c[nH]c3ccccc23)CCCCC1 | 3 | . | . | . | . | . | .
COc1cccc(N(CC(=O)NC2CCCC2)C(=O)CCC(=O)Nc2nccs2)c1 | -4 | -1 | -3 | 13 | 3 | 2 | .
CCOc1ccc(-n2c(COc3ccc(C)cc3)nnc2SCC(=O)Nc2ccc(F)c(F)c2)cc1 | 1 | . | . | . | . | . | .
COC(=O)[C@]12C[C@H](CC(=O)NCCCN3CCCC3=O)C(=O)N(CCc3ccc(OC)c(OC)c3)C1=C[C@H](C1CCCC1)O[C@@H]2C | 8 | . | . | . | . | . | .
O=C(Nc1ccc(S(=O)(=O)N2CCCCC2)cc1)C1CC(=O)N(c2ccc(Cl)cc2)C1 (stereo not drawn) | 25* | 15 | -8 | -4 | 12 | -2 | -6
CCc1ccc(NC2CC(=O)N(CCc3ccc(OC)c(OC)c3)C2=O)cc1 (stereo not drawn) | 7 | -6 | 7 | 8 | -14 | -3 | .
CC(C(=O)NC1CCCCCC1)c1ccc([N+](=O)[O-])cc1 (stereo not drawn) | 25* | 0 | 2 | 1 | -2 | -3 | -3
SMILES | TDP2 absorb | Apaf-1 inh | GSTO1 inh | SUMO HTRF inh | GASC-1 inh | PAD4 inh | TDP2 inh conf
CC1(N2CCCCC2)C(=O)c2ccccc2C1=O | 62* | -22 | -1 | -7 | 7 | 0 | 2
COC(=O)[C@]12C[C@H](CC(=O)NCc3cccs3)C(=O)N(CCc3ccc(OC)c(OC)c3)C1=C[C@H](COCc1ccccc1)O[C@@H]2C | -7 | . | . | . | . | . | .
O=c1cc(-c2ccccc2)[nH]n1-c1ccccc1 | 76* | . | . | . | . | . | -3
CC(c1ccc(O)cc1)c1cn(C)c2ccccc12 (stereo not drawn) | 5 | . | . | . | . | . | .
COC(=O)c1noc(C)c1-c1ccnn1C(=O)c1ccc(C)cc1 | 25* | 11 | 1 | 3 | 1 | -4 | -3
CCc1nnc(N/N=C/c2cc(C)c(C)cc2C)n1N | 65* | -5 | . | 6 | -10 | . | 8
CCN(CC(=O)c1c(N)n(C)c(=O)n(C)c1=O)c1cccc2ccccc12 | 38* | 3 | 4 | 66 | 1 | -3 | 6
Cc1ccc(CNC(=O)CN(C(=O)C2(C)CC(=O)N=C3C=CC=CN32)c2cc(C)ccc2C)cc1 (stereo not drawn) | 26* | -1 | 0 | 3 | -2 | -2 | 6
Cc1cc(Cl)c(OCCOCCN2CCN(C)CC2)c(Br)c1 | 34* | -2 | 6 | -4 | -1 | 1 | 9
CCc1ccc(NC(=O)Nc2cc(C(=O)NCC3CCCO3)ccc2N2CC3CC(C2)c2cccc(=O)n2C3)cc1 (stereo not drawn) | 25* | -6 | 1 | . | 3 | 0 | 2
COC(=O)C[C@@H]1CC[C@H]2[C@@H](COc3ccc(NC(=O)c4ccc(Cl)cc4)cc3C(=O)N2C)O1 | 5 | . | . | . | . | . | .
O=c1c2cc3cc(Cl)ccc3nc2ncn1N1CCCCC1 | -14 | . | . | . | . | . | .
COC(=O)C1CN(Cc2ccc(OC)cc2)CCS(=O)(=O)N1Cc1cn(Cc2ccc(OC)cc2)nn1 (stereo not drawn) | -3 | . | . | . | . | . | .
COc1ccc(NC(=O)CN(C)S(=O)(=O)c2ccc(Br)s2)cc1 | 25* | 3 | -1 | -14 | 5 | -2 | 1
COc1ccc(CC2S/C(=N/N=C/c3ccc(O)cc3)NC2=O)cc1 (stereo not drawn) | -2 | -9 | 3 | 31 | 8 | -2 | .
COc1ccc2[nH]c3c(c2c1)CCN1C(=O)C(CC(=O)NCCCN(C)C)C[C@H](C(=O)N2CCCCC2)[C@@]31CCc1ccccc1 (stereo partly drawn) | 8 | 37 | . | . | . | 7 | .
Cc1cc2oc(C(=O)NCCc3ccc(S(N)(=O)=O)cc3)c(C)c2cc1C | 30* | -11 | -29 | 15 | 8 | -8 | 3
COc1cccc(N(CC(=O)NC2CCCCC2)C(=O)CCC(=O)Nc2nccs2)c1 | 29* | 21 | 4 | 6 | 3 | -2 | 4
CCN(CC(=O)Nc1ccccc1OC)C(=O)CN1C(=O)NC(C)(c2ccc(C)cc2)C1=O (stereo not drawn) | 3 | 1 | . | . | -2 | 0 | .
CN(C)C(=O)c1cccc(-c2cnc3c(NC=O)cc(-c4ccccc4N(C)C)cn23)c1 | 29* | . | . | . | . | . | 17
COc1ccc(Cc2nnc(SCC(=O)NC(C)c3ccccc3)o2)cc1 (stereo not drawn) | 72* | 1 | -3 | 18 | 0 | -1 | -6
O=C(CCc1nc(-c2ccc(Cl)cc2)no1)OCc1ccc(Br)cc1 | 40* | 8 | -3 | . | 0 | 2 | 4
COc1ccc(/C=N/Nc2nc(N3CCCC3)nc(N3CCCC3)n2)cc1O | -1 | 1 | -2 | 14 | 18 | 0 | .
CCOc1ccc2nc(N3CCCCCC3)sc2c1 | . | 10 | 10 | -12 | -7 | 2 | .
